# From ChEMBL document CHEMBL3244336, “Antitumor agents. 1. 1,4-Bis[(aminoalkyl)amino]-9,10-anthracenediones” (J Med Chem, 1979)
# Active and inactive are the calls of the source.
# Key:
# P388 [1] = assay: Antitumor activity against mouse P388 cells allografted in mouse assessed as increase of median life span at 100 mg/kg, ip on day 1, 5 and 9 measured up to 60 days relative to control; format: functional; settings: route intraperitoneal
# P388 [2] = assay: Antitumor activity against mouse P388 cells allografted in mouse assessed as disease cure at 100 mg/kg, ip on day 1, 5 and 9 measured up to 60 days; format: functional, organism-based; parameters: dose 100 mg/kg
# How it was run: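 BDF or CDF1 mice injected ip with ascitic leukemia cells, then dosed ip on days 1, 5 and 9. Deaths recorded for 60 days. Read-outs: percent increase in median life span over controls, and "cures" as survivors/total at 60 days.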
# P388 [3] = assay: Antitumor activity against mouse P388 cells allografted in mouse assessed as increase of median life span at 200 mg/kg, ip on day 1, 5 and 9 measured up to 60 days relative to control; format: functional; settings: route intraperitoneal
# How it was run: (§1)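 BDF1 or CDF1 mice inoculated ip with ascitic P388 leukemia cells. Dosing ip on days 1, 5 and 9. Deaths recorded for 60 days; % increase in median life span over controls. "Cures" are survivors/total at 60 days.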
# B16 [4] = assay: Antitumor activity against mouse B16 cells allografted in BDF1 mouse assessed as increase of median life span at 50 mg/kg, ip on day 1 to 9 measured up to 80 days relative to control; format: functional; settings: route intraperitoneal
# How it was run: (§2)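 BDF1 mice implanted ip with a homogenate from 0.05 g of B16 tumor. Test agent given ip on days 1-9. Deaths recorded for 80 days. Result is % increase in median life span over untreated controls. "Cures" are survivors/total at 80 days.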
# B16 [5] = assay: Antitumor activity against mouse B16 cells allografted in BDF1 mouse assessed as increase of median life span at 12.5 mg/kg, ip on day 1 to 9 measured up to 80 days relative to control; format: functional; settings: route intraperitoneal
# B16 [6] = assay: Antitumor activity against mouse B16 cells allografted in BDF1 mouse assessed as disease cure at 12.5 mg/kg, ip on day 1 to 9 measured up to 80 days; format: functional, organism-based; parameters: dose 12.5 mg/kg
# How it was run: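 BDF1 mice implanted ip with a homogenate from 0.05 g of tumor. Dosed ip on days 1–9, with deaths recorded for 80 days. "Cures" counted as survivors/total at 80 days.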
# P388 [7] = assay: Antitumor activity against mouse P388 cells allografted in mouse assessed as disease cure at 200 mg/kg, ip on day 1, 5 and 9 measured up to 60 days; format: functional, organism-based; parameters: dose 200 mg/kg
# How it was run: (§3)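 BDF1 or CDF1 mice inoculated ip with ascitic P388 leukemia cells, dosed ip on days 1, 5 and 9. Deaths recorded for 60 days; "cures" taken as number of survivors/total at 60 days.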
# B16 [8] = assay: Antitumor activity against mouse B16 cells allografted in BDF1 mouse assessed as disease cure at 50 mg/kg, ip on day 1 to 9 measured up to 80 days; format: functional, organism-based; parameters: dose 50 mg/kg
# How it was run: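 BDF1 mice implanted ip with homogenate from 0.05 g of B16 tumor, then dosed ip on days 1-9. Deaths recorded for 80 days; "cures" scored as survivors/total at 80 days.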
# P388 [9] = assay: Antitumor activity against mouse P388 cells allografted in ip dosed mouse assessed as minimum effective dose administered as single dose; format: functional; settings: read-out: MED
# How it was run: (§4)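 Drug given ip to P388 tumor-bearing mice, either once as a single dose or once each 4 days for three injections. Minimum effective dose defined as the dose giving 40% increase in life span over control, read from regression lines of log dose-response data.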
# P388 [10] = assay: Antitumor activity against mouse P388 cells allografted in ip dosed mouse assessed as minimum effective dose administered as once each 4 days for 3 total injection; format: functional; settings: 96 h, read-out: MED; how it was run: as §4
# [11] = Toxicity in […] assessed as maximum tolerated dose administered as single dose; format: organism-based, P388; settings: mouse, in vivo, ip
# [12] = Toxicity in […] assessed as maximum tolerated dose administered as once each 4 days for 3 total injection; format: organism-based, P388; settings: mouse, in vivo, ip
# P388 [13] = assay: Antitumor activity against mouse P388 cells allografted in ip dosed mouse assessed as dose providing 40% increase in life span administered as once each 4 days for 3 total injection; format: functional
# How it was run: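 P388 tumor-bearing mice dosed ip, either once as a single dose or once every 4 days for three injections. It was read from regression lines of log dose-response data.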
# [14] = Therapeutic index, ratio of MTD for mouse P388 cells allografted ip dosed mouse to MED for mouse P388 cells allografted in ip dosed mouse administered as single dose; format: organism-based; settings: in vivo, read-out: TI
# How it was run: (§5)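 Therapeutic index is MTD/MED for ip dosing, either single or once every 4 days ×3. MTD is the 10% lethal dose in normal mice over 21 days. MED is the dose giving a 40% life-span increase in P388-bearing mice. Both come from log dose-response regression lines.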
# [15] = Therapeutic index, ratio of MTD for mouse P388 cells allografted ip dosed mouse to MED for mouse P388 cells allografted in ip dosed mouse administered as once each 4 days for 3 total injection; format: organism-based; settings: in vivo, read-out: TI; how it was run: as §5
# P388 [16] = assay: Antitumor activity against mouse P388 cells allografted in mouse assessed as increase of median life span at 50 mg/kg, ip on day 1, 5 and 9 measured up to 60 days relative to control; format: functional; settings: route intraperitoneal; how it was run: as §1
# P388 [17] = assay: Antitumor activity against mouse P388 cells allografted in mouse assessed as increase of median life span at 25 mg/kg, ip on day 1, 5 and 9 measured up to 60 days relative to control; format: functional; settings: route intraperitoneal; how it was run: as §1
# B16 [18] = assay: Antitumor activity against mouse B16 cells allografted in BDF1 mouse assessed as increase of median life span at 6.2 mg/kg, ip on day 1 to 9 measured up to 80 days relative to control; format: functional; settings: route intraperitoneal; how it was run: as §2
# P388 [19] = assay: Antitumor activity against mouse P388 cells allografted in mouse assessed as disease cure at 25 mg/kg, ip on day 1, 5 and 9 measured up to 60 days; format: functional, organism-based; parameters: dose 25 mg/kg; how it was run: as §3
SMILES,ILS at 200 mg/kg (P388 [3]) [%],ILS at 50 mg/kg (B16 [4]) [%],Activity (P388 [7]),Activity (B16 [8]),further results
Nc1ccc(N)c2c1C(=O)c1ccccc1C2=O,,,,,ILS at 100 mg/kg (P388 [1]): 0%; Activity (P388 [2]): inactive
O=C1c2ccccc2C(=O)c2c(NCCO)ccc(NCCO)c21,,,,,ILS at 100 mg/kg (P388 [1]): 0%
CCN(CC)CCNc1ccc(NCCN(CC)CC)c2c1C(=O)c1c(O)ccc(O)c1C2=O,88,38,,,
O=C1c2c(O)ccc(O)c2C(=O)c2c(NCCN3CCCC3)ccc(NCCN3CCCC3)c21,,,,,ILS at 100 mg/kg (P388 [1]): 118%; Activity (P388 [2]): inactive; ILS at 12.5 mg/kg (B16 [5]): 58%; Activity (B16 [6]): inactive
CN(C)CCCNc1ccc(NCCCN(C)C)c2c1C(=O)c1ccccc1C2=O,0,0,,,
O=C1c2ccccc2C(=O)c2c(NCCN3CCCCC3)ccc(NCCN3CCCCC3)c21,27,,inactive,,
O=C1c2c(O)ccc(O)c2C(=O)c2c(NCCN3CCOCC3)ccc(NCCN3CCOCC3)c21,0,,inactive,,
CNCCNCCNc1ccc(NCCNCCNC)c2c1C(=O)c1c(O)ccc(O)c1C2=O,,122,,inactive,ILS at 100 mg/kg (P388 [1]): 120%
O=C1c2c(O)ccc(O)c2C(=O)c2c(NCCN3CCNCC3)ccc(NCCN3CCNCC3)c21,,103,,inactive,ILS at 100 mg/kg (P388 [1]): 133%; Activity (P388 [2]): inactive
Cc1ccc2c(c1)C(=O)c1c(NCCN(C)C)ccc(NCCN(C)C)c1C2=O,0,,inactive,,
O=P1(N(CCCl)CCCl)NCCCO1 (stereo not given) [CYCLOPHOSPHAMIDE ANHYDROUS],,,,,minimal effective dose (P388 [9]): 26.3 mg/kg; minimal effective dose (P388 [10]): 12 mg/kg; MTD [11]: 350 mg/kg; MTD at 96 h [12]: 100 mg/kg; Activity (P388 [13]): 142 mg/kg; selectivity ratio [14]: 13; selectivity ratio at 96 h [15]: 8
CCN1CCCC1CNc1ccc(NCC2CCCN2CC)c2c1C(=O)c1c(O)ccc(O)c1C2=O (stereo not given),45,30,inactive,inactive,
CCNc1ccc(NCC)c2c1C(=O)c1ccccc1C2=O,,,,,ILS at 100 mg/kg (P388 [1]): 0%
CN(C)CCCCCNc1ccc(NCCCCCN(C)C)c2c1C(=O)c1c(O)ccc(O)c1C2=O,0,0,inactive,inactive,
CN(C)CCCCNc1ccc(NCCCCN(C)C)c2c1C(=O)c1c(O)ccc(O)c1C2=O,0,0,inactive,inactive,
O=C1c2c(O)ccc(O)c2C(=O)c2c(NCCCN3CCOCC3)ccc(NCCCN3CCOCC3)c21,40,0,inactive,inactive,
CCCCN(CCCC)CCNc1ccc(NCCN(CCCC)CCCC)c2c1C(=O)c1c(O)ccc(O)c1C2=O,0,0,inactive,inactive,
CCN(CC)CCNc1ccc(NCCN(CC)CC)c2c1C(=O)c1ccccc1C2=O,40,,inactive,,
CCCNCCNc1ccc(NCCNCCC)c2c1C(=O)c1c(O)ccc(O)c1C2=O,,0,,inactive,ILS at 50 mg/kg (P388 [16]): 36%

SMILES,ILS at 200 mg/kg (P388 [3]) [%],ILS at 50 mg/kg (B16 [4]) [%],Activity (P388 [7]),Activity (B16 [8]),further results
CNCCNc1ccc(NCCNC)c2c1C(=O)c1ccccc1C2=O,,,,,ILS at 25 mg/kg (P388 [17]): 144%; ILS at 6.2 mg/kg (B16 [18]): 114%
O=C1c2ccccc2C(=O)c2c(NCCNCCO)ccc(NCCNCCO)c21 [AMETANTRONE],,,,,ILS at 25 mg/kg (P388 [17]): 154%; Activity (P388 [19]): inactive; ILS at 6.2 mg/kg (B16 [18]): 129%
CN(C)CCCCCNc1ccc(NCCCCCN(C)C)c2c1C(=O)c1ccccc1C2=O,0,,inactive,,
O=C1c2c(O)ccc(O)c2C(=O)c2c(NCCN3CC3)ccc(NCCN3CC3)c21,,,,,ILS at 100 mg/kg (P388 [1]): 185%; Activity (P388 [2]): inactive; ILS at 12.5 mg/kg (B16 [5]): 58%; Activity (B16 [6]): inactive
O=C1c2c(O)ccc(O)c2C(=O)c2c(NCCNCC(O)CO)ccc(NCCNCC(O)CO)c21 (stereo not given),,,,,ILS at 50 mg/kg (P388 [16]): > 422%; ILS at 12.5 mg/kg (B16 [5]): 79%; Activity (B16 [6]): inactive
O=C1c2c(O)ccc(O)c2C(=O)c2c(NCCO)ccc(NCCO)c21,,,,,ILS at 100 mg/kg (P388 [1]): 0%; Activity (P388 [2]): inactive
CN(C)CCNc1ccc(NCCN(C)C)c2c1C(=O)c1ccccc1C2=O,,39,,,ILS at 100 mg/kg (P388 [1]): 68%
NCCNc1ccc(NCCN)c2c1C(=O)c1ccccc1C2=O,145,100,inactive,,ILS at 25 mg/kg (P388 [17]): 144%; Activity (P388 [19]): inactive; ILS at 12.5 mg/kg (B16 [5]): 82%
CN(CCNc1ccc(NCCN(C)c2ccccc2)c2c1C(=O)c1c(O)ccc(O)c1C2=O)c1ccccc1,0,0,inactive,inactive,
COc1cccc2c1C(=O)c1c(O)c3c(c(O)c1C2=O)C[C@@](O)(C(C)=O)C[C@@H]3O[C@H]1C[C@H](N)[C@H](O)[C@H](C)O1 [DAUNORUBICIN],,,,,minimal effective dose (P388 [9]): 0.52 mg/kg; MTD [11]: 5.2 mg/kg; selectivity ratio [14]: 10
CC(=O)NCCNc1ccc(NCCNC(C)=O)c2c1C(=O)c1c(O)ccc(O)c1C2=O,0,0,,inactive,
CN(C)CCNc1ccc(NCCN(C)C)c2c1C(=O)c1c(O)ccc(O)c1C2=O,,,,,ILS at 50 mg/kg (P388 [16]): 122%; ILS at 12.5 mg/kg (B16 [5]): 70%
CCN(CC)CCCC(C)Nc1ccc(NC(C)CCCN(CC)CC)c2c1C(=O)c1c(O)ccc(O)c1C2=O (stereo not given),,0,,inactive,ILS at 100 mg/kg (P388 [1]): 30%; Activity (P388 [2]): inactive
CC(C)N(CCNc1ccc(NCCN(C(C)C)C(C)C)c2c1C(=O)c1c(O)ccc(O)c1C2=O)C(C)C,0,0,inactive,inactive,
CN(C)CCNc1ccc(NCCN(C)C)c2c1C(=O)c1cc(Cl)c(Cl)cc1C2=O,0,,inactive,,
O=c1[nH]cc(F)c(=O)[nH]1 [FLUOROURACIL],,,,,minimal effective dose (P388 [9]): 88 mg/kg; minimal effective dose (P388 [10]): 11.4 mg/kg; MTD [11]: 280 mg/kg; MTD at 96 h [12]: 48 mg/kg; Activity (P388 [13]): 70 mg/kg; selectivity ratio [14]: 3; selectivity ratio at 96 h [15]: 4
CN(Cc1cnc2nc(N)nc(N)c2n1)c1ccc(C(=O)N[C@@H](CCC(=O)O)C(=O)O)cc1 [METHOTREXATE],,,,,minimal effective dose (P388 [9]): 27.9 mg/kg; minimal effective dose (P388 [10]): 1.5 mg/kg; MTD [11]: 108 mg/kg; MTD at 96 h [12]: 17.5 mg/kg; Activity (P388 [13]): 102 mg/kg; selectivity ratio [14]: 4; selectivity ratio at 96 h [15]: 11
O=C1c2c(O)ccc(O)c2C(=O)c2c(NCCNCCNCCO)ccc(NCCNCCNCCO)c21,,35,,inactive,ILS at 100 mg/kg (P388 [1]): 73%
